In assay [1] the test system is Pseudomonas aeruginosa. Briefly: Antibacterial activity against Pseudomonas aeruginosa ATCC 27853 assessed as inhibition of bacterial growth at 6 to 12 hrs by dilution method. In kind it is functional. The settings on record: time 6-12 hrs. The method in brief:
(§1)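 Broth-free microdilution MIC assay. Microbes were grown overnight in 3% TSB at 37 °C, washed twice and resuspended in Tris buffer, then adjusted by A600 to 1 × 10⁶ cells/mL (about 50 000 cells/well). Cells were mixed 1:1 with 2-fold serial dilutions of peptide in Tris buffer (highest tested 32.5 μM) and held 5 h. Then 20% TSB was added and plates incubated 6–12 h at 37 °C, depending on organism. MIC was read as the lowest concentration giving 100% growth inhibition. Run in triplicate.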

The subject of assay [2] is Staphylococcus aureus. In words: Antibacterial activity against Staphylococcus aureus ATCC 29213 assessed as inhibition of bacterial growth at 6 to 12 hrs by dilution method. In kind it is functional. The settings on record: time 6-12 hrs. The method in brief: as §1
Assay [3] has as its system Candida albicans. Briefly: Antibacterial activity against Candida albicans ATCC 90028 assessed as inhibition of bacterial growth at 6 to 12 hrs by dilution method. The assay is classed as functional. The settings on record: time 6-12 hrs. In short, it runs like this:
as §1

The subject of assay [4] is Cell membrane. In words: Induction of bacterial inner membrane permeabilization in Escherichia coli assessed as carboxyfluorescein leakage measured for 45 mins by fluorescence based microplate reader assay. In kind it is subcellular. In short, it runs like this:
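Liposomes were made from E. coli polar lipid extract loaded with 100 mM carboxyfluorescein in 10 mM Tris, pH 7.4, extruded through 100 nm membranes and gel-filtered. They were added at 10 μM final lipid to 2-fold peptide dilutions in Tris at 37 °C, with no cumulative additions. Dequenching was monitored for 45 min and normalized to 0.16% Triton X-100 after baseline subtraction. Values are the mean ± SD of triplicates; EC50 came from a variable-slope sigmoidal fit against log concentration.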

For assay [5], the system named is U-937. Briefly: Cytotoxicity against human U-937 cells assessed as cell survival at 20 uM incubated for 72 hrs by FMCA assay. In kind it is functional, cell-based. The method in brief: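 FMCA with U937 human lymphoma cells, about 20 000 cells/well, exposed to 2-fold peptide dilutions for 72 h at 37 °C in 5% CO₂. Cells were washed with PBS and given FDA in Q2 buffer (NaCl/HEPES, pH 7.4) for 40 min at 37 °C. Fluorescence was read at ex 485/em 538 nm. Viability was expressed as % of control after blank subtraction; IC50 came from a variable-slope sigmoidal fit against log concentration.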

Assay [6] relates to U-937. In words: Cytotoxicity against human U-937 cells assessed as inhibition of cell growth incubated for 72 hrs by FMCA assay. The assay is classed as functional, cell-based. As to conditions: U-937, 72 h. The method in brief: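 FMCA with U937 human lymphoma cells, about 20 000 cells/well, exposed to 2-fold peptide dilutions for 72 h at 37 °C in 5% CO₂. Cells were washed with PBS and given FDA in Q2 buffer (NaCl/HEPES, pH 7.4) for 40 min at 37 °C. Viability was expressed as % of control after blank subtraction; IC50 came from a variable-slope sigmoidal fit against log concentration.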

Each structure is given as a SMILES string. Converted amounts (≈) assume the structure as drawn. The source made the active and inactive calls. The rule behind the calls is not given here. Where a SMILES comes first, the peptide text is derived from it. Bridges are numbered along the chain shown (N, C = ends).

`CC[C@H](C)[C@@H]1NC(=O)[C@H](Cc2ccccc2)NC(=O)[C@H](C(C)C)NC(=O)[C@@H]2CSSC[C@@H]3NC(=O)[C@H](CO)NC(=O)[C@H]4CSSC[C@H](NC(=O)[C@@H]5CCCN5C(=O)[C@H](C(C)C)NC(=O)CNC(=O)[C@H](CC(N)=O)NC(=O)[C@H](CC(N)=O)NC(=O)[C@H](Cc5ccc(O)cc5)NC(=O)[C@H](CSSC[C@H](NC(=O)[C@@H]5CCCN5C1=O)C(=O)N[C@@H](Cc1ccccc1)C(=O)N[C@@H]([C@@H](C)O)C(=O)N[C@@H]([C@@H](C)O)C(=O)N[C@@H](C(C)C)C(=O)N[C@@H](C(C)C)C(=O)NCC(=O)N4)NC(=O)[C@H](C(C)C)NC(=O)[C@H](CCCCN)NC(=O)[C@H](CC(=O)O)NC(=O)[C@H](CCCCN)NC3=O)C(=O)NCC(=O)N[C@@H](CCC(=O)O)C(=O)N[C@@H](CO)C(=O)N2`: the MIC in assay [1], in assay [2] and in assay [3] was above 10 µM each time. The EC50 in assay [4] turned out to be 160 nM. The outcome in assay [5] was Active.
Turning to `CC[C@H](C)[C@@H]1NC(=O)CNC(=O)[C@H](CC(N)=O)NC(=O)[C@H]([C@@H](C)CC)NC(=O)[C@H](Cc2ccc(O)cc2)NC(=O)[C@@H]2CSSC[C@H]3NC(=O)CNC(=O)[C@H](Cc4ccccc4)NC(=O)[C@H](Cc4ccc(O)cc4)NC(=O)[C@H](C)NC(=O)[C@@H]4CSSC[C@H](NC(=O)[C@H](CO)NC(=O)[C@H](CSSC[C@H](NC(=O)[C@H](C)NC1=O)C(=O)NCC(=O)N[C@@H](CCC(=O)O)C(=O)N[C@@H](CO)C(=O)N4)NC(=O)CNC(=O)[C@@H]1CCCN1C(=O)[C@H]([C@@H](C)CC)NC(=O)[C@H](Cc1c[nH]c4ccccc14)NC3=O)C(=O)N[C@@H](CCCCN)C(=O)N[C@@H](CC(=O)O)C(=O)N[C@@H](CCCCN)C(=O)N[C@@H](C(C)C)C(=O)N2`, the MIC in assay [1], in assay [2] and in assay [3] was above 10 µM in each case. Moreover, the EC50 in assay [4] amounted to 140 nM. Besides, the outcome in assay [5] was Active.
Regarding `CC[C@H](C)[C@@H]1NC(=O)[C@H](C(C)C)NC(=O)[C@H]([C@@H](C)O)NC(=O)[C@H]([C@@H](C)O)NC(=O)[C@H]([C@@H](C)CC)NC(=O)[C@H]2CSSC[C@@H]3NC(=O)[C@H](C(C)C)NC(=O)[C@H](CCCCN)NC(=O)[C@H](CC(=O)O)NC(=O)[C@H](CCCCN)NC(=O)[C@@H]4CSSC[C@H](NC(=O)[C@H](CO)NC(=O)[C@H](CCC(=O)O)NC(=O)CNC(=O)[C@H](CSSC[C@@H](NC(=O)CNC1=O)C(=O)N[C@@H](CO)C(=O)N4)NC(=O)[C@@H]1CCCN1C(=O)[C@H](C(C)C)NC(=O)CNC(=O)[C@H](CC(N)=O)NC(=O)[C@H]([C@@H](C)O)NC(=O)[C@H](Cc1ccc(O)cc1)NC3=O)C(=O)N[C@@H](C(C)C)C(=O)N[C@@H](Cc1ccccc1)C(=O)N[C@@H]([C@@H](C)CC)C(=O)N1CCC[C@H]1C(=O)N2`, the MIC in assay [1], in assay [2] and in assay [3] was above 10 µM in each case. For the same molecule, the EC50 in assay [4] worked out at 160 nM. Further, the outcome in assay [5] was Active.
Regarding `CC[C@H](C)[C@@H]1NC(=O)[C@H](C)NC(=O)[C@H](CO)NC(=O)[C@H](CO)NC(=O)[C@H]([C@@H](C)CC)NC(=O)[C@@H]2CSSC[C@@H]3NC(=O)[C@H](C(C)C)NC(=O)[C@H](CCCCN)NC(=O)[C@H](CO)NC(=O)[C@H](CCCCN)NC(=O)[C@@H]4CSSC[C@H](NC(=O)[C@H](CO)NC(=O)[C@H](CCC(=O)O)NC(=O)CNC(=O)[C@H](CSSC[C@H](NC(=O)CNC1=O)C(=O)N[C@@H](CO)C(=O)N4)NC(=O)[C@@H]1CCCN1C(=O)[C@H]([C@@H](C)CC)NC(=O)CNC(=O)[C@H](CC(N)=O)NC(=O)[C@H](CCCNC(=N)N)NC(=O)[C@H](Cc1ccc(O)cc1)NC3=O)C(=O)N[C@@H](C(C)C)C(=O)N[C@@H](Cc1c[nH]c3ccccc13)C(=O)N[C@@H]([C@@H](C)CC)C(=O)N1CCC[C@H]1C(=O)N2` (cyclo(AIGCSCKSKVCYRNGIPCGESCVWIPCISS); disulfide 4-18, 6-22, 11-27), the results for the MIC in assay [1], in assay [2] and in assay [3] were 10 µM (≈ 31.4 µg/mL), above 10 µM and above 10 µM, respectively. The IC50 in assay [6] is 260 nM.

The values above are taken from ChEMBL document CHEMBL5226362, “Screening for Cyclotides in Sri Lankan Medicinal Plants: Discovery, Characterization, and Bioactivity Screening of Cyclotides from Geophila repens” (J Nat Prod, 2023).
